We go through 10 compounds from ChEMBL document CHEMBL1137436, “Development of Tyrocidine A analogues with improved antibacterial activity” (2007).

Structures are written as SMILES. Values after ≈ are worked out from the molar mass of the structure shown. Where a SMILES comes first, the peptide text is derived from it. [ ]: non-standard residue; d: D form. Orn = NCCC[C@H](N)C(=O)O

Experiment [1] concerns Staphylococcus aureus. Briefly: Antibacterial activity against methicillin-susceptible Staphylococcus aureus ATCC 29213 in presence of 25 mg/L calcium by microdilution method. The format is functional. The gist of the method: (§1)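 CLSI broth microdilution in cation-adjusted Mueller-Hinton broth (CAMHB); compounds dissolved in CAMHB or a little DMSO then broth. Overnight cultures suspended in saline to 0.5 McFarland, diluted 1:100 in CAMHB and added to wells of diluted compound. Drug-free wells subcultured quantitatively for actual colony counts. Calcium at 25 or 50 mg/L as the line states.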
(In general: Broth dilution looks for growth in wells or tubes with falling amounts of substance.)

Experiment [2] concerns Enterococcus faecalis. Briefly: Antibacterial activity against Enterococcus faecalis ATCC 29212 in presence of 25 mg/L calcium by microdilution method. The format is functional. In a few lines:
as §1

The subject of experiment [3] is Staphylococcus aureus. Put plainly: Antibacterial activity against methicillin-resistant Staphylococcus aureus ATCC 33592 in presence of 25 mg/L calcium by microdilution method. The experiment is classed as functional. The gist of the method:
as §1

For experiment [4], the system named is Bacillus cereus. Briefly: Antibacterial activity against Bacillus cereus MRL 18731 in presence of 25 mg/L calcium by microdilution method. The experiment is classed as functional. In a few lines:
(§2)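 CLSI broth microdilution MIC. Compounds dissolved in cation-adjusted Mueller-Hinton broth (CAMHB), or in a little DMSO then broth. Overnight cultures suspended in saline to 0.5 McFarland, diluted 1:100 in CAMHB, added to wells of diluted compound. Drug-free wells quantitatively subcultured to confirm actual colony counts. Calcium at 25 or 50 mg/L.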

For experiment [5], the system named is Enterococcus faecalis. Put plainly: Antibacterial activity against vancomycin-resistant Enterococcus faecalis MRL 17001 in presence of 25 mg/L calcium by microdilution method. The experiment is classed as functional. The gist of the method: as §1
Experiment [6] relates to Staphylococcus epidermidis. Put plainly: Antibacterial activity against methicillin-resistant Staphylococcus epidermidis MRL 19010 in presence of 25 mg/L calcium by microdilution method. The experiment is classed as functional. In a few lines: as §1
In experiment [7] the test system is Escherichia coli. Put plainly: Antibacterial activity against Escherichia coli ATCC 25922 in presence of 25 mg/L calcium by microdilution method. The experiment is classed as functional. The gist of the method:
as §2

Experiment [8] relates to Bacillus subtilis. Put plainly: Antibacterial activity against Bacillus subtilis MRL 18734 in presence of 25 mg/L calcium by microdilution method. The experiment is classed as functional. In a few lines:
as §2

The subject of experiment [9] is Bacillus subtilis. Briefly: Antibacterial activity against Bacillus subtilis MRL 18734 in presence of 50 mg/L calcium by microdilution method. The experiment is classed as functional. The gist of the method:
(§3)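 CLSI broth microdilution. Compounds dissolved in cation-adjusted Mueller-Hinton broth (CAMHB), or in a small amount of DMSO followed by broth. Overnight cultures suspended in saline to 0.5 McFarland, diluted 1:100 in CAMHB and added to wells of diluted compound. Drug-free wells subcultured quantitatively to give actual colony counts. Calcium tested at 50 mg/L, alongside the standard 25 mg/L.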

The subject of experiment [10] is Staphylococcus epidermidis. Briefly: Antibacterial activity against methicillin-resistant Staphylococcus epidermidis MRL 19010 in presence of 50 mg/L calcium by microdilution method. The format is functional. In a few lines:
as §1

The subject of experiment [11] is Bacillus cereus. Briefly: Antibacterial activity against Bacillus cereus MRL 18731 in presence of 50 mg/L calcium by microdilution method. The format is functional. In a few lines: as §3
For experiment [12], the system named is Escherichia coli. Put plainly: Antibacterial activity against Escherichia coli ATCC 25922 in presence of 50 mg/L calcium by microdilution method. The experiment is classed as functional. The gist of the method:
as §2

The test system of experiment [13] is Enterococcus faecalis. Put plainly: Antibacterial activity against Enterococcus faecalis ATCC 29212 in presence of 50 mg/L calcium by microdilution method. The format is functional. In a few lines:
as §1

Experiment [14] concerns Staphylococcus aureus. Put plainly: microbe, parasite or virus in culture. To be noted: ATCC 29213.
The subject of experiment [15] is Staphylococcus aureus. Put plainly: microbe, parasite or virus in culture. To be noted: ATCC 33592.
For experiment [16], the system named is Enterococcus faecalis. Put plainly: Antibacterial activity against vancomycin-resistant Enterococcus faecalis MRL 17001 in presence of 50 mg/L calcium by microdilution method. The experiment is classed as functional. The gist of the method: as §1

For `CC(C)C[C@@H]1NC(=O)[C@H](CCCN)NC(=O)[C@H](C(C)C)NC(=O)[C@H](Cc2ccc(O)cc2)NC(=O)[C@H](CCCCN)NC(=O)[C@H](CC(N)=O)NC(=O)[C@@H](CCCCN)NC(=O)[C@H](Cc2ccccc2)NC(=O)[C@@H]2CCCN2C(=O)[C@@H](Cc2ccccc2)NC1=O`, the MIC in experiment [1] stood at 16 µg/mL; in experiment [2] it was 32 µg/mL; in [3] it was 16 µg/mL; in [4], 16 µg/mL; in experiment [5], 8 µg/mL; in experiment [6] it was 4 µg/mL. Moreover, the figures for the MIC in experiment [7] and in [8] were 32 µg/mL and 2 µg/mL, respectively.
Consider `CC(C)C[C@@H]1NC(=O)[C@H](CCCN)NC(=O)[C@H](C(C)C)NC(=O)[C@H](Cc2ccc(O)cc2)NC(=O)[C@H](CCCCN)NC(=O)[C@H](CC(N)=O)NC(=O)[C@@H](Cc2ccccc2)NC(=O)[C@H](Cc2c(F)c(F)c(F)c(F)c2F)NC(=O)[C@@H]2CCCN2C(=O)[C@@H](Cc2ccccc2)NC1=O`, for which the MIC was 16 µg/mL in experiment [1]; 4 µg/mL in experiment [2]; 8 µg/mL in experiment [3]; 8 µg/mL in experiment [4]; 4 µg/mL in experiment [5]; 4 µg/mL in experiment [6]. Also, the MIC was more than 256 µg/mL in experiment [7] and 8 µg/mL in experiment [8].
As for `CC(C)C[C@@H]1NC(=O)[C@H](CCCN)NC(=O)[C@H](C(C)C)NC(=O)[C@H](Cc2ccc(O)cc2)NC(=O)[C@H](CCC(N)=O)NC(=O)[C@H](CC(N)=O)NC(=O)[C@@H](CCCCN)NC(=O)[C@H](Cc2ccccc2)NC(=O)[C@@H]2CCCN2C(=O)[C@@H](Cc2ccccc2)NC1=O`, the MIC in [1] was 32 µg/mL; in experiment [2] it was 64 µg/mL; in [3], 64 µg/mL; in experiment [4], 64 µg/mL; in [5] it was 32 µg/mL; in experiment [6] it was 32 µg/mL. The figures for the MIC in [7] and in experiment [8] were 128 µg/mL and 16 µg/mL, respectively.
As for `CC(C)C[C@@H]1NC(=O)[C@H](CCCN)NC(=O)[C@H](C(C)C)NC(=O)[C@H](Cc2ccc(O)cc2)NC(=O)[C@H](CCCCN)NC(=O)[C@H](CC(N)=O)NC(=O)[C@@H](CCCCN)NC(=O)[C@H](Cc2c(F)c(F)c(F)c(F)c2F)NC(=O)[C@@H]2CCCN2C(=O)[C@@H](Cc2ccccc2)NC1=O`, the MIC was 8 µg/mL in experiment [1]; 16 µg/mL in experiment [2]; 8 µg/mL in experiment [3]; 4 µg/mL in [4]; 4 µg/mL in experiment [5]; 4 µg/mL in experiment [6]. The results for the MIC in [7] and in experiment [8] were 32 µg/mL and 2 µg/mL, respectively.
As for `CC(C)C[C@@H]1NC(=O)[C@H](CCCN)NC(=O)[C@H](C(C)C)NC(=O)[C@H](Cc2ccc(O)cc2)NC(=O)[C@H](CCC(N)=O)NC(=O)[C@H](CC(N)=O)NC(=O)[C@@H](Cc2ccccc2)NC(=O)[C@H](Cc2c(F)c(F)c(F)c(F)c2F)NC(=O)[C@@H]2CCCN2C(=O)[C@@H](Cc2ccccc2)NC1=O`, the MIC in experiment [1] was 8 µg/mL; in experiment [2], 4 µg/mL; in experiment [3], 16 µg/mL; in experiment [4] it was 4 µg/mL; in [5], 8 µg/mL; in experiment [6], 8 µg/mL. In addition, the MIC in experiment [7] is more than 256 µg/mL; in experiment [8], 4 µg/mL.
`CC(C)C[C@@H]1NC(=O)[C@H](CCCN)NC(=O)[C@H](C(C)C)NC(=O)[C@H](Cc2c(F)c(F)c(F)c(F)c2F)NC(=O)[C@H](CCC(N)=O)NC(=O)[C@H](CC(N)=O)NC(=O)[C@@H](Cc2ccccc2)NC(=O)[C@H](Cc2ccccc2)NC(=O)[C@@H]2CCCN2C(=O)[C@@H](Cc2ccccc2)NC1=O`: the MIC is 16 µg/mL in experiment [1]; 2 µg/mL in [2]; 16 µg/mL in [3]; 8 µg/mL in experiment [4]; 2 µg/mL in experiment [5]; 2 µg/mL in [6]. Also, the MIC was more than 256 µg/mL in [7] and 8 µg/mL in [8].
On to `CC(C)C[C@@H]1NC(=O)[C@H](CCCN)NC(=O)[C@H](C(C)C)NC(=O)[C@H](Cc2c(F)c(F)c(F)c(F)c2F)NC(=O)[C@H](CCC(N)=O)NC(=O)[C@H](CC(N)=O)NC(=O)[C@@H](Cc2ccccc2)NC(=O)[C@H](Cc2c(F)c(F)c(F)c(F)c2F)NC(=O)[C@@H]2CCCN2C(=O)[C@@H](Cc2ccccc2)NC1=O`, for which the MIC is more than 256 µg/mL in experiment [1]; 32 µg/mL in [2]; more than 256 µg/mL in [3]; 256 µg/mL in experiment [4]; 32 µg/mL in [5]; 256 µg/mL in experiment [6]. Also, the values for the MIC in [7] and in [8] were more than 256 µg/mL and 128 µg/mL, respectively.
In the case of `CCCCCCCCCC(=O)N[C@@H](Cc1c[nH]c2ccccc12)C(=O)N[C@H](CC(N)=O)C(=O)N[C@@H](CC(=O)O)C(=O)N[C@@H]1C(=O)NCC(=O)N[C@@H](CCCN)C(=O)N[C@@H](CC(=O)O)C(=O)N[C@H](C)C(=O)N[C@@H](CC(=O)O)C(=O)NCC(=O)N[C@H](CO)C(=O)N[C@@H]([C@H](C)CC(=O)O)C(=O)N[C@@H](CC(=O)c2ccccc2N)C(=O)O[C@@H]1C`, the MIC in experiment [9] is 0.25 µg/mL; in experiment [1], 1 µg/mL; in [10], 0.5 µg/mL; in [2], 1 µg/mL; in experiment [3], 1 µg/mL; in [11], 0.25 µg/mL. Besides, the MIC in [12] was more than 128 µg/mL; in experiment [4], 0.5 µg/mL; in experiment [5], 2 µg/mL; in [13], 1 µg/mL; in experiment [6], 1 µg/mL; in [7], more than 128 µg/mL. In addition, the MIC in experiment [14] is 0.25 µg/mL (≈ 0.154 µM); in experiment [8], 1 µg/mL; in experiment [15] it was 0.25 µg/mL (≈ 0.154 µM); in experiment [16] it was 1 µg/mL.
In the case of `CC(C)C[C@@H]1NC(=O)[C@H](CCCN)NC(=O)[C@H](C(C)C)NC(=O)[C@H](Cc2ccc(O)cc2)NC(=O)[C@H](CCCCN)NC(=O)[C@H](CC(N)=O)NC(=O)[C@@H](Cc2ccccc2)NC(=O)[C@H](Cc2ccccc2)NC(=O)[C@@H]2CCCN2C(=O)[C@@H](Cc2ccccc2)NC1=O` (cyclo(F[dF]NKYV[Orn]L[dF]P)), the MIC in [1] was 4 µg/mL; in experiment [2], 2 µg/mL; in experiment [3], 4 µg/mL; in experiment [4], 2 µg/mL; in experiment [5], 2 µg/mL; in [6], 2 µg/mL. Besides, the MIC in experiment [7] turned out to be 128 µg/mL; in experiment [8], 2 µg/mL.
For the compound `CC(C)C[C@@H]1NC(=O)[C@H](CCCN)NC(=O)[C@H](C(C)C)NC(=O)[C@H](Cc2ccc(O)cc2)NC(=O)[C@H](CCC(N)=O)NC(=O)[C@H](CC(N)=O)NC(=O)[C@@H](Cc2ccccc2)NC(=O)[C@H](Cc2ccccc2)NC(=O)[C@@H]2CCCN2C(=O)[C@@H](Cc2ccccc2)NC1=O` [TYROCIDINE A] (cyclo(F[dF]NQYV[Orn]L[dF]P)), the MIC stood at 32 µg/mL in experiment [1]; 16 µg/mL in [2]; 32 µg/mL in experiment [3]; 16 µg/mL in experiment [4]; 16 µg/mL in experiment [5]; 16 µg/mL in [6]. In addition, the MIC in experiment [7] is more than 128 µg/mL; in experiment [8], 16 µg/mL.
